In paper PMC3673543 (Biochemistry, 2012):

T1: Tat49-57 peptide, fluorescein/TAMRA FRET probe (HIV-1, UniProt P04608 49-57, not fully specified)
T1 chain: RKKRRQRRR


What was measured:
[1] = test system: HIV TAR RNA; experiment: UV thermal denaturation of HIV TAR RNA with ligand; assay type: binding, HIV-1; conditions: 100 mM KCl; for ΔTm (at rdr = 1): pH 6.8, TAR RNA 1 μM/strand; for Tm: ligand/HIV TAR RNA complex, rdr = 1, 10 mM SC, 0.5 mM EDTA, pH 6.8, TAR RNA 1 μM/strand
[2] = biological target: HIV TAR RNA; experiment: Ethidium bromide displacement titration with Scatchard analysis; assay type: binding, HIV-1; conditions: 100 mM KCl, 10 mM SC, 0.5 mM EDTA, pH 6.8; TAR RNA 200 nM/strand; EtBr 5 μM
Summary of the method: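 Fluorescent intercalator displacement: test compound titrated into ethidium bromide (5 μM) plus HIV TAR RNA (200 nM/strand) in 10 mM SC, 0.5 mM EDTA, pH 6.8 with 100 mM KCl. Salt series run at 50, 100 and 150 mM KCl. Excitation 545 nm, emission 560–607 nm. Scatchard plot slope gives the association constant K. For the salt series, log K was plotted against log [KCl] and fitted linearly.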

[3] = biological target: HIV TAR RNA; experiment: Ethidium bromide displacement; assay type: binding, HIV-1; conditions: read-out: IC50 (ethidium bromide displacement); 100 mM KCl, 10 mM SC, 0.5 mM EDTA, pH 6.8; HIV TAR RNA 50 nM/strand
Summary of the method: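 Ethidium bromide at 1.25 μM is excited at 545 nm, and emission is scanned from 560 to 607 nm before and after adding TAR RNA. Under these conditions, less than 20% of the ethidium bromide is bound. Fluorescence displacement titration with test compound follows in the same buffer.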

[4] = test system: TAR; conditions: aminoglycosides targeted towards TAR binding; cited from earlier work
[5] = test system: HIV; experiment: Protection from HIV-induced cytopathic effect; assay type: cell-based; conditions: for Maximum protection from HIV cytopathic effects: neutral red dye
Summary of the method: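 MT-2 cells, a line highly susceptible to HIV and fully lysed by it, were used in triplicate wells. Finter's neutral red, a vital dye, served as read-out of inhibition of HIV-induced cytopathic effect, with water as control. Maximum percent protection was recorded together with the compound concentration at which it was reached.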

[6] = test system: MT-2 cells; experiment: Toxicity against MT-2 cells; assay type: cell-based; conditions: concentration where no more than 5% cell death
[7] = test system: HIVNL4-3; experiment: Reverse transcriptase release into culture supernatant of MT-2 cells; assay type: cell-based, HIV
Summary of the method: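 MT-2 cells (500,000/well) were preincubated 1 h at 37 °C with test compound at a non-toxic concentration (≤5% cell death), then infected with H9-grown HIV NL4-3 (100,000 cpm RT activity per well, MOI <1). Virus control was infected cells plus water. Supernatants from days 2, 4 and 6 were PEG-precipitated and lysed. RT was measured as 3H-dTTP incorporation (poly rA-oligo dT, 1 h, 37 °C), as cpm/ml. Three separate experiments, each in triplicate.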

[8] = test system: tetraloop TAR RNA Mutant; experiment: FID titration with Scatchard analysis on mutant TAR; assay type: binding, HIV-1; conditions: mutant tetraloop TAR 200 nM/strand; 100 mM KCl, pH 6.8; EtBr 5 μM
Summary of the method: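 Tetraloop TAR RNA–ethidium bromide complex in 100 mM KCl, 10 mM SC, 0.5 mM EDTA, pH 6.8, titrated with increasing test compound. The fall in fluorescence at 610 nm was followed. Normalized intensity was plotted against compound concentration, then transformed by Scatchard analysis to derive the binding constant.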

[9] = biological target: T1, Tat49-57 peptide, fluorescein/TAMRA …; experiment: fluorescence intensity

Molecule	ΔTm (at rdr = 1) [1]	Tm [1]	K (binding constant from Scatchard analysis of FID) [2]	IC50 [3]	inhibitory effect [4]	Maximum protection from HIV cytopathic effects ([5]; MT-2 cells)	ΔTm (at rdr = 1) ([1]; listed as neomycin)	5% Toxicity (CT5) [6]	concentration at which maximum protection was achieved ([5]; MT-2 cells, HIV cytopathic effect)	protection / suppression of RT release ([7]; day 2 post inoculation, vs virus control)	protection / suppression of RT release ([7]; day 4, vs virus control)	protection / suppression of RT release ([7]; day 6, vs virus control)	anti-HIV activity in the 96-well plate screening assay ([5]; HIV-induced cytopathic effect)	Ka (Scatchard analysis of FID titration) [8]	apparent K (half saturation) [9]
NC[C@@H]1O[C@H](O[C@H]2[C@@H](O)[C@H](O[C@@H]3[C@@H](O)[C@H](N)C[C@H](N)[C@H]3O[C@H]3O[C@H](CN)[C@@H](O)[C@H](O)[C@H]3N)O[C@@H]2Cn2cc(COCc3cn(C[C@H]4O[C@@H](O[C@@H]5[C@@H](O)[C@H](N)C[C@H](N)[C@H]5O[C@H]5O[C@H](CN)[C@@H](O)[C@H](O)[C@H]5N)[C@H](O)[C@@H]4O[C@H]4O[C@@H](CN)[C@@H](O)[C@H](O)[C@H]4N)nn3)nn2)[C@H](N)[C@@H](O)[C@@H]1O [DPA51]	10.2 °C	79.1 °C	1.17e+08 M⁻¹	56 nM	–	–	–	–	–	–	–	–	–	–	–
NC[C@@H]1O[C@H](O[C@H]2[C@@H](O)[C@H](O[C@@H]3[C@@H](O)[C@H](N)C[C@H](N)[C@H]3O[C@H]3O[C@H](CN)[C@@H](O)[C@H](O)[C@H]3N)O[C@@H]2CO)[C@H](N)[C@@H](O)[C@@H]1O [Neomycin, Neomycin B tri-sulfate, reference compound]	0.2 °C	69.1 °C	–	417 nM	less than 1 μM	9%	no thermal stabilization	–	–	–	–	–	–	–	–
NC[C@@H]1O[C@H](O[C@H]2[C@@H](O)[C@H](O[C@@H]3[C@@H](O)[C@H](N)C[C@H](N)[C@H]3O[C@H]3O[C@H](CN)[C@@H](O)[C@H](O)[C@H]3N)O[C@@H]2Cn2cc(CCCCc3cn(C[C@H]4O[C@@H](O[C@@H]5[C@@H](O)[C@H](N)C[C@H](N)[C@H]5O[C@H]5O[C@H](CN)[C@@H](O)[C@H](O)[C@H]5N)[C@H](O)[C@@H]4O[C@H]4O[C@@H](CN)[C@@H](O)[C@H](O)[C@H]4N)nn3)nn2)[C@H](N)[C@@H](O)[C@@H]1O [DPA54]	8.2 °C	77.1 °C	2.61e+07 M⁻¹	81 nM	–	31%	–	69 µM	17 µM	–	–	–	–	–	–
NC[C@@H]1O[C@H](O[C@H]2[C@@H](O)[C@H](O[C@@H]3[C@@H](O)[C@H](N)C[C@H](N)[C@H]3O[C@H]3O[C@H](CN)[C@@H](O)[C@H](O)[C@H]3N)O[C@@H]2Cn2cc(-c3cccc(-c4cn(C[C@H]5O[C@@H](O[C@@H]6[C@@H](O)[C@H](N)C[C@H](N)[C@H]6O[C@H]6O[C@H](CN)[C@@H](O)[C@H](O)[C@H]6N)[C@H](O)[C@@H]5O[C@H]5O[C@@H](CN)[C@@H](O)[C@H](O)[C@H]5N)nn4)c3)nn2)[C@H](N)[C@@H](O)[C@@H]1O [DPA65]	9.3 °C	78.2 °C	1.39e+08 M⁻¹	36 nM	–	–	–	–	–	40-67%	68-73%	24-27%	inactive to weakly active	~ 10^7 M^−1	–
GGCAGAUCUGAGCCUGGGAGCUCUCUGCC (structured_RNA) [HIV-1 TAR RNA]	–	–	–	–	–	–	–	–	–	–	–	–	–	–	86 ± 9 nM
